Data as given in ChEMBL document CHEMBL1139490, “Design, synthesis, and biological evaluation of prazosin-related derivatives as multipotent compounds” (J Med Chem, 2005).

Assays:
[1] = tested on: LNCaP; experiment: Antiproliferative activity was determined by colorimetric MTS assay in LNCaP cells after 72 hr of incubation with compounds (1-100 uM); format: functional, cell-based; conditions: Homo sapiens
Outline: (§1)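 LNCaP cells exposed 72 h to compounds (1–100 μM). Proliferation read by colorimetric MTS assay. IC50 is the concentration giving 50% inhibition of cell proliferation. Mean ± SD of three independent experiments.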

[2] = tested on: LNCaP; experiment: Antioxidant activity against formation of ROS was determined in t-BuOOH treated LNCaP cells after 24 hr of incubation with compounds (1-100 uM); Not active at 100 uM; format: functional, cell-based, Homo sapiens
[3] = biological target: T1, Alpha-1A adrenergic receptor (Homo sapiens, UniProt P35348); experiment: Equilibrium dissociation constant was evaluated by radio-receptor binding assays using [3H]prazosin to label cloned human alpha 1a expressed in CHO cells; format: cell-based
T1 sequence (P35348 whole entry): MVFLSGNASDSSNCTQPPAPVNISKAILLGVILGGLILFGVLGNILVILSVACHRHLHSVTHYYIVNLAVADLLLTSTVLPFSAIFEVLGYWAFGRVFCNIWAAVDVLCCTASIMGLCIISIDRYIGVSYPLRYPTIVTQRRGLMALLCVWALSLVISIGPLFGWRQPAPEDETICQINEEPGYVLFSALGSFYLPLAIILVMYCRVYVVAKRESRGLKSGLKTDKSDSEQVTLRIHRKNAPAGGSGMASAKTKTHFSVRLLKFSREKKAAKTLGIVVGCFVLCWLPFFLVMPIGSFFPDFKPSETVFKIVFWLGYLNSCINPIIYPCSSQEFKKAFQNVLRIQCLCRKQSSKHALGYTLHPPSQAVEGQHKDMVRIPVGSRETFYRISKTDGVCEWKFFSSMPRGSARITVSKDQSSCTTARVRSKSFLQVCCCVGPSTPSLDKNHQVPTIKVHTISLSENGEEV

[4] = biological target: T2, Alpha-1B adrenergic receptor (Rattus norvegicus, UniProt P15823); experiment: Blocking activity was assessed by antagonism of (-)-phenylephrine induced contraction of rat spleen (alpha1B adrenoceptor); format: functional, tissue-based; conditions: read-out: pA2 (converted)
T2 sequence (P15823 whole entry): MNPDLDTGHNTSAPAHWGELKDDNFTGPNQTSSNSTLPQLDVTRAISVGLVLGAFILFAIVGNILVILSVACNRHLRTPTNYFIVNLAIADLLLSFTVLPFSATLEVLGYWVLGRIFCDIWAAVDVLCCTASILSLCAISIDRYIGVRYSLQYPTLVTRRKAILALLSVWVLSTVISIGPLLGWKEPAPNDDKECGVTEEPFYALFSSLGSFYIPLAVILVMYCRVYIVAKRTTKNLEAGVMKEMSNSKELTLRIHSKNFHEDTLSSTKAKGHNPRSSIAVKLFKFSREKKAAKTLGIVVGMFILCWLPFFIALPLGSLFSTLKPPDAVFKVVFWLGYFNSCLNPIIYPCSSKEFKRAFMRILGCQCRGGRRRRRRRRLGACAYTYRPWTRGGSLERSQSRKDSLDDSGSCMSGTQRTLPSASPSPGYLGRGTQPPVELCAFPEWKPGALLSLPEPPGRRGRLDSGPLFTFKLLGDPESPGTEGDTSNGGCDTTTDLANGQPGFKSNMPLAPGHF

[5] = biological target: T3, Alpha-1D adrenergic receptor (Rattus norvegicus, UniProt P23944); experiment: Blocking activity was assessed by antagonism of (-)-noradrenaline induced contraction of rat thoracic aorta (Alpha-1D adrenoceptor); format: functional, tissue-based; conditions: read-out: pA2 (converted)
T3 sequence (P23944 whole entry): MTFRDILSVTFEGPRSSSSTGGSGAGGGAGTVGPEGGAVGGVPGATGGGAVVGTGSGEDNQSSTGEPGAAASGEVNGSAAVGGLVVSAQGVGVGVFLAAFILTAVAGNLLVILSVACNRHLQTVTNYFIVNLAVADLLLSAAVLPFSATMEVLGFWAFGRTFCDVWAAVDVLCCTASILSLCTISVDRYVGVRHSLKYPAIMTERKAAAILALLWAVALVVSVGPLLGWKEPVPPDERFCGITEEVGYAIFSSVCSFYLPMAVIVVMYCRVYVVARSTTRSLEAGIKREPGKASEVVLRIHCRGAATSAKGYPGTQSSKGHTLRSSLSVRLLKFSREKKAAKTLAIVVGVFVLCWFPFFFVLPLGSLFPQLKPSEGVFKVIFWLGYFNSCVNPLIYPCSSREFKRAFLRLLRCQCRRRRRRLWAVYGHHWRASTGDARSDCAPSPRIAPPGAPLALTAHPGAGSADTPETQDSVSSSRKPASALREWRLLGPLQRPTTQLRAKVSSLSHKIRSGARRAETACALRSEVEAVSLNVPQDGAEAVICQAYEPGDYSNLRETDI

[6] = biological target: T4, Alpha-1B adrenergic receptor (Homo sapiens, UniProt P35368); experiment: Equilibrium dissociation constant was evaluated by radio-receptor binding assays using [3H]prazosin to label cloned human alpha 1b expressed in CHO cells; format: cell-based
T4 sequence (P35368 whole entry): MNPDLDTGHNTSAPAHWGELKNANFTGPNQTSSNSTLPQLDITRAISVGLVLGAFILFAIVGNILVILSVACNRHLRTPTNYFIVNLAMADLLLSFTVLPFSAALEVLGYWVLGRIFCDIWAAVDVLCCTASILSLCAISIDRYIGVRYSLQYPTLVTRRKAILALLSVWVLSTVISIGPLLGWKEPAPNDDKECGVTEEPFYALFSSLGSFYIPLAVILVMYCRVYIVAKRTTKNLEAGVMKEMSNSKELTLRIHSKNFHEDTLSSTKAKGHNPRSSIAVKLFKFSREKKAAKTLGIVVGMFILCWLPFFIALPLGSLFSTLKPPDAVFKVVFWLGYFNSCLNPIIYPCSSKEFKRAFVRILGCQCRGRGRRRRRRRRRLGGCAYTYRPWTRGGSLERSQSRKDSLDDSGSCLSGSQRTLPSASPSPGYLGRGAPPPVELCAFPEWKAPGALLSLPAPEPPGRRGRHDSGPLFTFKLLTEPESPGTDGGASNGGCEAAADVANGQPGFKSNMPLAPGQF

[7] = biological target: T5, Alpha-1D adrenergic receptor (Homo sapiens, UniProt P25100); experiment: Equilibrium dissociation constant was evaluated by radio-receptor binding assays using [3H]prazosin to label cloned human alpha 1d expressed in CHO cells; format: cell-based
T5 sequence (P25100 whole entry): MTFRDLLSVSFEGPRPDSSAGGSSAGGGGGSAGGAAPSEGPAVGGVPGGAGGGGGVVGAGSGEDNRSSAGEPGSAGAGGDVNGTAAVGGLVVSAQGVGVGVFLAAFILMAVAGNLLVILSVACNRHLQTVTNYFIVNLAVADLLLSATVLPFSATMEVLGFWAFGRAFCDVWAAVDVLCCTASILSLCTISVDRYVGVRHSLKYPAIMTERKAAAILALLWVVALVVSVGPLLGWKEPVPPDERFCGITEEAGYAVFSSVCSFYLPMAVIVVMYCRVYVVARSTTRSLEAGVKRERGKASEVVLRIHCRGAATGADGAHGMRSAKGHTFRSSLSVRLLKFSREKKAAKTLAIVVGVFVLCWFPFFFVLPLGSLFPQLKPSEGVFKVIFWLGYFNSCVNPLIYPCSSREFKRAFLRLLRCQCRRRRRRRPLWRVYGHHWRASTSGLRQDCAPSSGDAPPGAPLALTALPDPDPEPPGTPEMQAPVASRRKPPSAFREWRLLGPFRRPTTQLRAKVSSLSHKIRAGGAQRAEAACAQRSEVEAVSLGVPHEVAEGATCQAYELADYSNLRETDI

[8] = biological target: T6, Alpha-1A adrenergic receptor (Rattus norvegicus, UniProt P43140); experiment: Blocking activity was assessed by antagonism of (-)-noradrenaline induced contraction of rat prostatic vas deferens (alpha1A adrenoceptor); format: functional, tissue-based; conditions: read-out: pA2 (converted)
T6 sequence (P43140 whole entry): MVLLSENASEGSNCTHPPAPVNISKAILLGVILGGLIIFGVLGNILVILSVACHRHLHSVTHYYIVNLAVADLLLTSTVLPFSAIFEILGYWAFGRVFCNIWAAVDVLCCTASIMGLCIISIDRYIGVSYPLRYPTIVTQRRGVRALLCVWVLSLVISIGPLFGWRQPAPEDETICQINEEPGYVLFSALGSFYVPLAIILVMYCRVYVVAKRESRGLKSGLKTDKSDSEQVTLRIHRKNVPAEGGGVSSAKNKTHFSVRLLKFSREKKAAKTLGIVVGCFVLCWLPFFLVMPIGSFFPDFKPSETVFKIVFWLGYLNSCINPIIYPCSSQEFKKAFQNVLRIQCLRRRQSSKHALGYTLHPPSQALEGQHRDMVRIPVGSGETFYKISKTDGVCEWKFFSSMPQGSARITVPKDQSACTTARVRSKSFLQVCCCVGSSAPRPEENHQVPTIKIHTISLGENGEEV

[9] = tested on: LNCaP; experiment: Antioxidant activity against formation of ROS was determined in t-BuOOH treated LNCaP cells after 24 hr of incubation with compounds (1-100 uM); format: functional, cell-based; conditions: Homo sapiens
[10] = tested on: LNCaP; experiment: Antiproliferative activity was determined by colorimetric MTS assay in LNCaP cells after 72 hr of incubation with compounds (1-100 uM); Not active at 100 uM; format: functional, cell-based, Homo sapiens; outline: as §1
[11] = tested on: LNCaP; experiment: Antioxidant activity against t-BuOOH induced ROS formation in LNCaP cells after 24 hr at 1-100 uM; Inactive at 100 uM; format: functional, cell-based, Homo sapiens
[12] = tested on: LNCaP; experiment: Antiproliferative activity in MTS assay in LNCaP cells after 72 hr at 1-100 uM; Inactive at 100 uM; format: functional, cell-based, Homo sapiens; outline: as §1

IC50 [1] | IC50 [2] | Ki [3] | Kb [4] | Kb [5] | Ki [6] | Ki [7] | Kb [8] | IC50 [9] | IC50 [10] | IC50 [11] | IC50 [12] | SMILES
49.6 µM | Not Active | 0.813 nM | 1.74 nM | 0.871 nM | 0.537 nM | 0.49 nM | 18.6 nM |  |  |  |  | COc1cc2nc(N3CCN(C(=O)C4CCSS4)CC3)nc(N)c2cc1OC (stereo not drawn)
52.6 µM | Not Active | 0.288 nM | 1.02 nM | 0.912 nM | 0.309 nM | 0.389 nM | 1 nM |  |  |  |  | COc1cc2nc(N3CCN(C(=O)CC4CCSS4)CC3)nc(N)c2cc1OC (stereo not drawn)
 |  | 1.41 nM | 40.7 nM | 12 nM | 1.26 nM | 0.891 nM | 64.6 nM | 83.5 µM | Not Active |  |  | COc1cc2nc(N3CCN(C(=O)CCCCC4CCSS4)CC3)nc(N)c2cc1OC (stereo not drawn)
8.82 µM |  | 1.26 nM | 3.09 nM | 0.891 nM | 0.676 nM | 0.933 nM | 22.9 nM | 2.63 µM |  |  |  | COc1cc2nc(N3CCN(C4=CC(=O)c5ccccc5C4=O)CC3)nc(N)c2cc1OC
 |  |  |  |  |  |  |  |  |  | Not Active | Not Active | COC1=CC(=O)c2ccccc2C1=O [2-Methoxy-1,4-naphthoquinone]
 | Not Active |  |  |  |  |  |  |  | Not Active |  |  | COc1cc2nc(N3CCNCC3)nc(N)c2cc1OC [AMINODIMETHOXYQUINAZOLINYLPIPERAZINE]
 |  |  | > 10000 nM | > 10000 nM |  |  | > 10000 nM | 54.9 µM | Not Active |  |  | O=C(O)CCCCC1CCSS1 (stereo not drawn) [LIPOIC ACID, ALPHA]
67.5 µM | Not Active |  |  |  |  |  |  |  |  |  |  | COc1cc2nc(N3CCN(C(=O)c4ccco4)CC3)nc(N)c2cc1OC [PRAZOSIN]
